Measurements taken from the array DNA melting data of Ke et al. (doi:10.1101/2024.01.08.574731).

Assays:
[1] = melting temperature; fluorescence melt of hairpins on a sequencing array, two-state fit, raised by 9.35 °C to match UV melts; settings: sodium 0.088 M
Summary of the method: (§1)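 On a sequenced MiSeq flow cell, library hairpins with annealed Cy3 and quencher oligos were imaged for Cy3 fluorescence in 2.5 °C steps up to 60 °C, in 50 mM Na-HEPES pH 8.0, 25 mM NaCl. Normalisation used pre-quench Cy3 and control constructs. Bootstrapped two-state fits gave melting temperature and folding enthalpy, combined by inverse variance across four replicates and with fitted temperatures raised by 9.35 °C to match UV melts.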

[2] = folding enthalpy; higher = less favourable; fluorescence melt of hairpins on a sequencing array, two-state fit; settings: sodium 0.088 M
Summary of the method: as §1

Sequence	Tm [1]	folding enthalpy [2]
GCTCAGCGAAAGCTCTGC ((..(((....)))..))	28.8 °C	-13.4 kcal/mol
GCTCAGCGAAAGCTTAGC (((.(((....))).)))	49.4 °C	-44.9 kcal/mol
GCTCAGCGAAAGCTTCGC ((..(((....)))..))	40 °C	-12.6 kcal/mol
GCTCAGCGAAAGCTTTGC ((..(((....)))..))	38.6 °C	-14.4 kcal/mol
GCTCAGGAAACTGAGC ((((((....))))))	64.7 °C	-42.4 kcal/mol
GCTCAGGGAAACCTGAGC (((((((....)))))))	68.3 °C	-44.7 kcal/mol
GCTCATGGAAACGTGAGC (((((.(....).)))))	53.4 °C	-47.5 kcal/mol
GCTCCAACGAAAGTTAGC (((..(((....))))))	27.9 °C	-11.8 kcal/mol
GCTCCACGAAAGTGAGC (((.(((....))))))	54 °C	-26.2 kcal/mol
GCTCCACGAAAGTGCAGC (((.(((....))).)))	46.2 °C	-22.1 kcal/mol
GCTCCCACGAAAGTGAGC (((..(((....))))))	40.2 °C	-17.1 kcal/mol
GCTCCCGAAAGGGAAAGC ((((((....)))..)))	51.7 °C	-16.6 kcal/mol
GCTCCCGAAAGGGCGAGC ((((((....)))..)))	47.9 °C	-16.3 kcal/mol
GCTCCCGAAAGGGTTAGC ((((((....)))..)))	43.3 °C	-16.2 kcal/mol
GCTCCCGGAAACGGGAAC (.(((((....))))).)	43 °C	-15 kcal/mol
GCTCCGACGAAAGTCAGC (((..(((....))))))	32.2 °C	-13.3 kcal/mol
GCTCCGCGAAAGCATAGC (((..((....))..)))	33.1 °C	-10.1 kcal/mol
GCTCCGCGAAAGCCGCGC ((.(.((....)).).))	36.2 °C	-11.8 kcal/mol
GCTCCGCGAAAGCCGTGC ((.(.((....)).).))	39.1 °C	-9.49 kcal/mol
GCTCCGCGAAAGCTCAGC (((..((....))..)))	27.2 °C	-9.77 kcal/mol
GCTCCGCGAAAGCTGCGC ((.(.((....)).).))	44.4 °C	-14.5 kcal/mol
GCTCCGGCGAAAGCCAGC (((..(((....))))))	32.6 °C	-11.2 kcal/mol
GCTCCGGGAAACCGAAGC (((.(((....))).)))	47.5 °C	-27.9 kcal/mol

Sequence	Tm [1]	folding enthalpy [2]
GCTCCTCGAAAGAGAAGC (((.(((....))).)))	46.1 °C	-29.4 kcal/mol
GCTCGAACGAAAGTTAGC (((..(((....))))))	31.5 °C	-12.1 kcal/mol
GCTCGACCGAAAGGTAGC (((..(((....))))))	39 °C	-13.8 kcal/mol
GCTCGACGAAAGTCAGC (((.(((....))))))	51.6 °C	-19.3 kcal/mol
GCTCGACGAAAGTCTAGC (((.(((....))).)))	49.6 °C	-41.8 kcal/mol
GCTCGAGCGAAAGCTAGC (((..(((....))))))	39.1 °C	-13.2 kcal/mol
GCTCGAGGAAACTCAAGC (((.(((....))).)))	37.7 °C	-30.7 kcal/mol
GCTCGCCGAAAGGCTAGC (((.(((....))).)))	54.6 °C	-27.9 kcal/mol
GCTCGCGAAAGCGTAGC ((((((....))).)))	61.9 °C	-19 kcal/mol
GCTCGCGAAAGCGTTAGC ((((((....)))..)))	45.9 °C	-14.1 kcal/mol
GCTCGCGGAAACGTGAGC ((((.((....)).))))	64.9 °C	-37.6 kcal/mol
GCTCGCGGAAACGTGGGC ((.(.((....)).).))	50.2 °C	-34 kcal/mol
GCTCGGCGAAAGCTCAGC (((..((....))..)))	44.7 °C	-11.9 kcal/mol
GCTCGTGCGAAAGCAAGC (((..(((....))))))	45.5 °C	-7.01 kcal/mol
GCTCGTGGAAACATGAGC ((((.((....)).))))	54.5 °C	-37.1 kcal/mol
GCTCGTGGAAACATGGGC ((.(.((....)).).))	42.9 °C	-17.1 kcal/mol
GCTCGTGGAAACGCGAGC (((((.(....).)))))	63.2 °C	-47.9 kcal/mol
GCTCTAGCGAAAGCTAGC (((..(((....))))))	38.3 °C	-5.88 kcal/mol
GCTCTAGGAAACTAGAGC (((((((....)))))))	60.1 °C	-44.6 kcal/mol
GCTCTCGAAAGAGTAAGC ((((((....)))..)))	39.7 °C	-22.6 kcal/mol
GCTCTCGGAAACAAGAGC (((((.(....).)))))	40.2 °C	-33.6 kcal/mol
GCTCTGCCGAAAGGCAGC (((..(((....))))))	40 °C	-6.01 kcal/mol
GCTCTGCGAAAGCACTGC ((..(((....)))..))	31.6 °C	-10.7 kcal/mol

Sequence	Tm [1]	folding enthalpy [2]
GCTCTGCGAAAGCCGAGC ((((.((....)).))))	60.1 °C	-25.2 kcal/mol
GCTCTGCGAAAGCCGTGC ((.(.((....)).).))	36.2 °C	-11.9 kcal/mol
GCTCTGCGAAAGCCTAGC (((..((....))..)))	36.6 °C	-14.7 kcal/mol
GCTCTGCGAAAGCTAAGC (((..((....))..)))	37.9 °C	-13.4 kcal/mol
GCTCTGGCGAAAGCCAGC (((..(((....))))))	31.5 °C	-6.82 kcal/mol
GCTCTTCCGAAAGGAAGC (((..(((....))))))	37.2 °C	-9 kcal/mol
GCTCTTGCGAAAGCAAGC (((..(((....))))))	36.2 °C	-8.63 kcal/mol
GCTCTTGGAAACAGGAGC ((((.((....)).))))	48.9 °C	-33.9 kcal/mol
GCTGAATCGAAAGATAGC (((..(((....))))))	31.9 °C	-17.3 kcal/mol
GCTGACGAAAGTCACAGC ((((((....)))..)))	45.3 °C	-15.4 kcal/mol
GCTGACGAAAGTCCTAGC ((((((....)))..)))	34.3 °C	-17 kcal/mol
GCTGAGACGAAAGTCAGC (((..(((....))))))	49.1 °C	-21.4 kcal/mol
GCTGAGCGAAAGCAAAGC (((..((....))..)))	60.2 °C	-28.5 kcal/mol
GCTGAGCGAAAGCAGAGC (((..((....))..)))	45.9 °C	-17 kcal/mol
GCTGAGCGAAAGCCCAGC ((((.((....)).))))	63.9 °C	-47.6 kcal/mol
GCTGAGCGAAAGCCTAGC (((..((....))..)))	48.4 °C	-16.4 kcal/mol
GCTGAGCGAAAGCGCGGC ((.(.((....)).).))	63 °C	-26.3 kcal/mol
GCTGAGCGAAAGCTGAGC (((.(((....))).)))	55 °C	-40.4 kcal/mol
GCTGAGCGAAAGCTTTGC ((..(((....)))..))	47.9 °C	-19.1 kcal/mol
GCTGAGGAAACTCAGC ((((((....))))))	63.5 °C	-37.7 kcal/mol
GCTGAGGGAAACCTCAGC (((((((....)))))))	69.2 °C	-45.2 kcal/mol
GCTGAGGGAAACTTCGGC ((.((.(....).)).))	33.8 °C	-29 kcal/mol
GCTGATCGAAAGATAGC (((.(((....))))))	41.5 °C	-23.1 kcal/mol

Sequence	Tm [1]	folding enthalpy [2]
GCTGCAGGAAACCGCAGC (((((.(....).)))))	57.8 °C	-32.9 kcal/mol
GCTGCAGGAAACTGCGGC ((.((((....)))).))	61.6 °C	-41.5 kcal/mol
GCTGCAGGAAACTGTGGC ((..(((....)))..))	46.5 °C	-25.8 kcal/mol
GCTGCCGAAAGGCATAGC ((((((....)))..)))	51.6 °C	-15 kcal/mol
GCTGCCGAAAGGCCAGC ((((((....))).)))	61.5 °C	-24.4 kcal/mol
GCTGCCGAAAGGCCGAGC ((((((....)))..)))	43.6 °C	-13.9 kcal/mol
GCTGCCGAAAGGCTAAGC ((((((....)))..)))	53.8 °C	-16.8 kcal/mol
GCTGCCGGAAACGACAGC ((((.((....)).))))	55.2 °C	-45.7 kcal/mol
GCTGCGCGAAAGCACGGC ((.(.((....)).).))	59.1 °C	-26.6 kcal/mol
GCTGCGCGAAAGCACTGC ((.(.((....)).).))	53.3 °C	-24.2 kcal/mol
GCTGCGCGAAAGCGAAGC (((.(((....))).)))	69.1 °C	-29.7 kcal/mol
GCTGCGTCGAAAGACAGC (((..(((....))))))	47.1 °C	-14.5 kcal/mol
GCTGGAACGAAAGTTAGC (((..(((....))))))	33.9 °C	-18.1 kcal/mol
GCTGGACGAAAGTCTAGC (((.(((....))).)))	62.4 °C	-39.1 kcal/mol
GCTGGCACGAAAGTGAGC (((..(((....))))))	36.9 °C	-14.1 kcal/mol
GCTGGCCGAAAGGCAAGC (((.(((....))).)))	68.9 °C	-25.5 kcal/mol
GCTGGCGAAAGCCGCAGC ((((((....)))..)))	52.4 °C	-12.9 kcal/mol
GCTGGCGAAAGCCTTAGC ((((((....)))..)))	44.4 °C	-15.1 kcal/mol
GCTGGGCGAAAGCAGAGC (((..((....))..)))	49.5 °C	-19.8 kcal/mol
GCTGGGCGAAAGCCAAGC (((.(((....))).)))	66.8 °C	-26.8 kcal/mol
GCTGGGCGAAAGCCACGC ((..(((....)))..))	48 °C	-15.6 kcal/mol
